Converted amounts (≈) assume the structure as drawn.

The subject of one data set is Escherichia coli. Nature of the data set: Antibacterial activity against Escherichia coli ATCC 25922 cultured in MHB medium assessed as no bacterial growth incubated at 37 degC for 24 hrs by microdilution susceptibility test. Type of data set: functional. As to conditions: ATCC 25922, 24 h. Summed up: (§1)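 Broth microdilution per CLSI M07-A9 with modifications. Inoculum about 2.5–3 x 10⁴ cells/mL in Mueller-Hinton broth, mixed 1:1 with test derivative. DMSO stocks diluted in double-distilled water, final DMSO <1%. Incubation 24 h at 37 °C (20 °C for C. glutamicum). Growth and sterility controls included; oxytetracycline reference.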
Background: In broth dilution the organism is exposed to a series of concentrations in liquid medium.

A short description of data set [1]: Selectivity index, ratio of EC50 for hemolytic activity against human RBC to MIC for antibacterial activity against Staphylococcus aureus ATCC 9144. Particulars: human red blood cells (RBC). It is filed as toxicity. Summed up: (§2)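 Selectivity index is the RBC haemolysis EC50 divided by the MIC against the E. coli or S. aureus reference strain.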
A further data set deals with Pseudomonas aeruginosa. Nature of the data set: Antibacterial activity against Pseudomonas aeruginosa PA01 DSM 19880 (ATCC 15692) cultured in MHB medium assessed as no bacterial growth incubated at 37 degC for 24 hrs by microdilution susceptibility test. It is filed as functional. Particulars: PAO1 DSM 19880 (ATCC 15692). The method in brief:
as §1

In the next data set the test system is MRC5. Nature of the data set: Cytotoxicity against human MRC5 cells assessed as reduction in cell viability incubated for 4 hrs by CellTiter 96 Aqueous One Solution Reagent based assay. As to conditions: MRC5, 4 h. Summed up:
(§3)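 HepG2 and MRC-5 cells seeded at 35 000 and 15 000 cells/well respectively, then held overnight at 37 °C, 5% CO₂. Compounds in serum-free MEM Earle's applied for 4 h. MTS reagent (CellTiter 96 AQueous One) added for a further 1 h, absorbance read at 485 nm. Survival expressed relative to medium (negative) and Triton X-100 (positive) controls.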

Data set [2] has as its system Corynebacterium glutamicum. The experiment in a line: Antibacterial activity against Corynebacterium glutamicum ATCC 13032 cultured in MHB medium assessed as no bacterial growth incubated at 20 degC for 24 hrs by microdilution susceptibility test. It is filed as functional. As to conditions: ATCC 13032, 24 h. Summed up:
as §1

The next data set has as its system Staphylococcus aureus. The experiment in a line: Antibacterial activity against Staphylococcus aureus ATCC 9144 cultured in MHB medium assessed as no bacterial growth incubated at 37 degC for 24 hrs by microdilution susceptibility test. It is filed as functional. As to conditions: ATCC 9144, 24 h. Summed up:
as §1

The subject of a further data set is HepG2. The experiment in a line: Cytotoxicity against human HepG2 cells assessed as reduction in cell viability incubated for 4 hrs by CellTiter 96 Aqueous One Solution Reagent based assay. As to conditions: HepG2, 4 h. Summed up:
as §3

A further data set has as its system Erythrocyte. Nature of the data set: Hemolytic activity against human RBC incubated for 1 hr. Type of data set: cell-based. Summed up: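 Heparinized human blood washed three times in warm PBS and set to 10% hct. Erythrocytes at 1% v/v final, with compound in PBS (DMSO <1%), shaken 1 h at 37 °C and then centrifuged. Supernatant absorbance read at 405 and 545 nm after PBS background subtraction. Haemolysis taken relative to 1% Triton X-100. Three independent replicates, EC50 averaged.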

Data set [3] can be described thus: Aqueous solubility of the compound in DMSO. It is filed as physicochemical.
Data set [4] is described as follows: Selectivity index, ratio of EC50 for hemolytic activity against human RBC to MIC for antibacterial activity against Escherichia coli ATCC 25922. Particulars: human red blood cells (RBC). Type of data set: toxicity. The method in brief:
as §2

With `N#CC(Cc1ccccc1C(F)(F)F)(Cc1ccccc1C(F)(F)F)C(=O)NCCN`, the minimal inhibitory concentration (MIC) (commonly the smallest concentration in the dilution series that meets the test's criterion for growth inhibition) in the data set with Escherichia coli was found to be 16 mg/L (≈ 36.1 µM); in the data set on Pseudomonas aeruginosa, 32 mg/L (≈ 72.2 µM); in [2] it was 8 mg/L (≈ 18 µM); with Staphylococcus aureus, 16 mg/L (≈ 36.1 µM). The selectivity ratio in [1] and in data set [4] was 6 in each case. For the same molecule, the results for the 50% effective concentration (EC50) in the data set with MRC5, in the data set with HepG2 and in the data set with Erythrocyte were 27 mg/L (≈ 60.9 µM), 24 mg/L (≈ 54.1 µM) and 89 mg/L (≈ 201 µM), respectively. Further, in data set [3], the solubility entry is recorded as “Soluble”.
As for `NCCNC(=O)C(CN)(Cc1cc(F)cc(F)c1)Cc1cc(F)cc(F)c1`, the MIC in the data set on Escherichia coli is more than 64 mg/L; in the data set on Pseudomonas aeruginosa, more than 64 mg/L; in data set [2], 64 mg/L (≈ 167 µM); in the data set on Staphylococcus aureus, more than 64 mg/L. Moreover, the values for the EC50 in the data set on HepG2 and in the data set with Erythrocyte were more than 64 mg/L and 228 mg/L (≈ 595 µM), respectively. The solubility result in [3] was “Soluble”.
For `NCCNC(=O)C(CN)(Cc1ccccc1Br)Cc1ccccc1Br`, the MIC came to 64 mg/L (≈ 136 µM) in the data set on Escherichia coli, 64 mg/L (≈ 136 µM) with Pseudomonas aeruginosa, 8 mg/L (≈ 17 µM) in data set [2] and 64 mg/L (≈ 136 µM) in the data set with Staphylococcus aureus. Also, the selectivity ratio in data set [1] and in data set [4] was 4 throughout. Moreover, the EC50 (usually the concentration needed to bring the measured effect to its halfway point) in the data set on MRC5 was 56 mg/L (≈ 119 µM); in the data set on HepG2 it was 48 mg/L (≈ 102 µM); in the data set on Erythrocyte, 271 mg/L (≈ 578 µM). The solubility entry in [3] is “Soluble”.
With `N#CC(Cc1ccccc1Br)(Cc1ccccc1Br)C(=O)NCCN`, the MIC with Escherichia coli is 32 mg/L (≈ 68.8 µM); in the data set with Pseudomonas aeruginosa, more than 64 mg/L; in [2] it was 32 mg/L (≈ 68.8 µM); with Staphylococcus aureus it was 16 mg/L (≈ 34.4 µM). Moreover, the selectivity ratio in data set [1] turned out to be 13; in [4], 7. Further, the values for the half-maximal effective concentration (EC50) in the data set with MRC5, with HepG2 and with Erythrocyte were 32 mg/L (≈ 68.8 µM), 26 mg/L (≈ 55.9 µM) and 211 mg/L (≈ 454 µM), respectively. Also, the solubility entry in [3] is listed as “Soluble”.
As for `CN(C)[C@@H]1C(O)=C(C(N)=O)C(=O)[C@@]2(O)C(O)=C3C(=O)c4c(O)cccc4[C@@](C)(O)[C@H]3[C@H](O)[C@@H]12.Cl` [OXYTETRACYCLINE HYDROCHLORIDE], the MIC came out at 2.5 mg/L in the data set with Escherichia coli, 20 mg/L with Pseudomonas aeruginosa, 0.65 mg/L in [2] and 0.65 mg/L with Staphylococcus aureus. Also, the EC50 with HepG2 was more than 64 mg/L.
For the molecule `NCCNC(=O)C(CN)(Cc1c(F)cccc1F)Cc1c(F)cccc1F`, the MIC (in the data set on Escherichia coli; with Pseudomonas aeruginosa; in data set [2]; in the data set with Staphylococcus aureus) was more than 64 mg/L each time. Moreover, the EC50 with HepG2 is more than 64 mg/L. For the same molecule, the solubility entry in [3] is listed as “Soluble”.
As for `N#CC(Cc1cc(F)cc(F)c1)(Cc1cc(F)cc(F)c1)C(=O)NCCN`, the MIC was more than 64 mg/L in the data set with Escherichia coli, more than 64 mg/L in the data set with Pseudomonas aeruginosa, 32 mg/L (≈ 84.4 µM) in data set [2] and more than 64 mg/L in the data set with Staphylococcus aureus. For the same molecule, the results for the EC50 with HepG2 and in the data set with Erythrocyte were more than 64 mg/L and 208 mg/L (≈ 548 µM), respectively. Besides, the solubility result in data set [3] was “Soluble”.
Turning to `N#CC(Cc1ccccc1F)(Cc1ccccc1F)C(=O)NCCN`, the MIC in the data set on Escherichia coli is 64 mg/L (≈ 186 µM); with Pseudomonas aeruginosa it was more than 64 mg/L; in data set [2], 16 mg/L (≈ 46.6 µM); in the data set with Staphylococcus aureus, more than 64 mg/L. Also, the half-maximal effective concentration (EC50) with HepG2 was more than 64 mg/L; in the data set with Erythrocyte, 190 mg/L (≈ 553 µM). Moreover, in data set [3], the solubility result was “Soluble”. Moreover, in [4], the selectivity ratio stood at 3.
`N#CC(Cc1cc(Br)cc(Br)c1)(Cc1cc(Br)cc(Br)c1)C(=O)NCCN`: the MIC (with Escherichia coli; in the data set with Pseudomonas aeruginosa; in data set [2]; in the data set on Staphylococcus aureus) was more than 64 mg/L each time.
For the molecule `N#CC(Cc1ccc(F)c2ccccc12)(Cc1ccc(F)c2ccccc12)C(=O)NCCN`, the MIC turned out to be 4 mg/L (≈ 9.02 µM) in the data set on Escherichia coli, 32 mg/L (≈ 72.2 µM) in the data set with Pseudomonas aeruginosa, 2 mg/L (≈ 4.51 µM) in data set [2] and 4 mg/L (≈ 9.02 µM) in the data set on Staphylococcus aureus. Further, the EC50 was 4 mg/L (≈ 9.02 µM) in the data set with MRC5, 12 mg/L (≈ 27.1 µM) in the data set on HepG2 and more than 500 mg/L in the data set on Erythrocyte. The solubility entry in data set [3] is on record as “Soluble”.
Take `NCCNC(=O)C(CN)(Cc1cccc2ccccc12)Cc1cccc2ccccc12`: the MIC with Escherichia coli stood at 16 mg/L (≈ 38.9 µM); with Pseudomonas aeruginosa, 16 mg/L (≈ 38.9 µM); in [2], 2 mg/L (≈ 4.86 µM); in the data set with Staphylococcus aureus, 4 mg/L (≈ 9.72 µM). Besides, the selectivity ratio in data set [1] is 23; in data set [4] it was 6. Besides, the EC50 in the data set with MRC5 came to 9 mg/L (≈ 21.9 µM); with Erythrocyte, 90 mg/L (≈ 219 µM). Further, the solubility result in [3] was “Soluble”.
Take `N#CC(Cc1c(F)cccc1F)(Cc1c(F)cccc1F)C(=O)NCCN`: the minimal inhibitory concentration (MIC) (in the data set on Escherichia coli; in the data set on Pseudomonas aeruginosa; in data set [2]; with Staphylococcus aureus) was more than 64 mg/L throughout. Also, the concentration giving a half-maximal response (EC50) with HepG2 was more than 64 mg/L. Also, the solubility entry in [3] is listed as “Soluble”.
On to `N#CC(Cc1ccc(C(F)(F)F)cc1)(Cc1ccc(C(F)(F)F)cc1)C(=O)NCCN`, for which the MIC came out at 16 mg/L (≈ 36.1 µM) with Escherichia coli, 64 mg/L (≈ 144 µM) with Pseudomonas aeruginosa, 8 mg/L (≈ 18 µM) in data set [2] and 32 mg/L (≈ 72.2 µM) in the data set on Staphylococcus aureus. Also, the selectivity ratio stood at 6 in [1] and 11 in data set [4]. The concentration for a half-maximal effect (EC50) in the data set on MRC5 turned out to be 18 mg/L (≈ 40.6 µM); in the data set with HepG2 it was 23 mg/L (≈ 51.9 µM); with Erythrocyte, 178 mg/L (≈ 401 µM). In [3], the solubility entry is listed as “Soluble”.
With `NCCNC(=O)C(CN)(Cc1ccccc1F)Cc1ccccc1F`, the MIC (with Escherichia coli; in the data set with Pseudomonas aeruginosa; in [2]; in the data set on Staphylococcus aureus) was more than 64 mg/L in each case. Also, the EC50 with HepG2 is more than 64 mg/L. Besides, the solubility result in data set [3] was “Soluble”.
